Only a selection was taken, and hits are over-represented in it overall.
RORA inh = inhibitors of human nuclear receptor RORA; P35398; CHO-K1 Gal4-RORA LBD luciferase reporter, luminescence; inhibition, % at 10 µM; 65,000 compounds, 0.43% hits; AID 561;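 active = inhibition above the mean of all tested compounds plus 3 SD, cut at about 52% in these data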;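 note: 0% = RORA-transfected cells with DMSO and 100% = mock-transfected cells lacking RORA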
Target sequence (P35398 whole entry, looked up, the tested form may be a part): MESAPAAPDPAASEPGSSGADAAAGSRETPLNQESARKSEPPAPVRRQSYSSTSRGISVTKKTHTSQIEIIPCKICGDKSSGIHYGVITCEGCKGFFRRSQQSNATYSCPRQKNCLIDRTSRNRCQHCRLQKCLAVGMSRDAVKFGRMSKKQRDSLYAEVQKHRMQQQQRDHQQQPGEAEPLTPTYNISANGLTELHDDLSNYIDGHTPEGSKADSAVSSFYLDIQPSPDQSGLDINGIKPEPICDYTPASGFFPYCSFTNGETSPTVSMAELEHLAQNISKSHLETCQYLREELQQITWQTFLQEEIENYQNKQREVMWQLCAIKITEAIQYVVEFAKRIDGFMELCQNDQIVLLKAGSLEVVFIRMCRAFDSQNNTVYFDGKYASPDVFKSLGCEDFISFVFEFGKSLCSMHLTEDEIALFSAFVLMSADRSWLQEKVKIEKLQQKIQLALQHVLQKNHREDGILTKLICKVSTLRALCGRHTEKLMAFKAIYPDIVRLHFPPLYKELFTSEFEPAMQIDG
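Test system: CHO-K1 cells with Gal4-hRORA LBD fusion and pG5-luc reporter / Compound: single concentration per compound, 10 µM final / Schedule: 20 h compound treatment, 37 °C / Signal: luminescence from basal luciferase reporter expression / Read-out: % inhibition / Control set: mock-transfected cells as 100%, +RORA DMSO cells as 0% / Replicates: tested once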
Active calls of the source: *.

SMILES | RORA inh
O=C(Nc1ccc2c(c1)OCO2)c1cnn2cccnc12 | -61.4
c1ccc(-c2nc(N3CCCCCC3)c3ccccc3n2)nc1 | 78.7*
O=C(Cc1ccccc1)Nc1nc(-c2cccs2)cs1 | -66.7
O=C(O)CCSc1nc2ccccc2s1 | 54.4*
CCCCn1nnc(NC(=O)CC23CC4CC(CC(C4)C2)C3)n1 | 17.8
C=CCNC(=O)c1cc(-c2ccc(Br)cc2)on1 | -61.1
Cc1ccc(-n2ncc3c(N4CCC(C(N)=O)CC4)ncnc32)c(C)c1 | 15.3
Cc1nnc(SCc2ccccc2Cl)n1CC1CCCO1 (configuration not stated) | 5.9
O=C(CC1Oc2ccccc2NC1=O)NCc1ccccc1 (configuration not stated) | 3.7
Cc1ccc(OC(=O)c2ccc(C)c(C)c2)cn1 | 15.0
COc1ccc(S(=O)(=O)N2Cc3ccccc3CC2C(=O)Nc2ccc(O)cc2)cc1OC (configuration not stated) | -31.2
COc1ccccc1-c1nnc2sc(-c3ccc(N(C)C)cc3)nn12 | 56.8*
Cn1c(=O)c2c(nc(N3CCCCC3)n2CCSc2nc3ccccc3s2)n(C)c1=O | 0.4
Brc1cccc(-c2nnc(-c3ccccc3)o2)c1 | -39.1
O=S(=O)(NCCOC12CC3CC(CC(C3)C1)C2)c1cccc2nsnc12 | 23.2
CCCCNC(=O)c1cc(-c2ccc(F)cc2)on1 | -72.6
CN(C)c1ccc(C2=NOC(CN3C(=O)c4ccccc4S3(=O)=O)C2)cc1 (configuration not stated) | -60.1
Cc1cccc2cc(COC(=O)C(C)C)c(=O)[nH]c12 | 12.5
COc1ccc(CCn2c(=N)c(C#N)cc3c(=O)n4ccccc4nc32)cc1 | 10.2
COc1cc(NS(=O)(=O)c2ccc(C)cc2)c2ncccc2c1 | 85.0*
CC1(C)CC(=O)c2cnc(NC(=O)C3CCCC3)nc2C1 | -7.1
CC1=C(C(N)=O)C(c2ccccc2)n2nc(-c3cccc(C)c3)nc2N1 (configuration not stated) | -1.8
Cc1noc(C)c1COC(=O)CCc1nc2ccccc2c(=O)[nH]1 | 4.2
c1ccc(-c2nnc(SCc3cn4ccsc4n3)o2)cc1 | -41.7
Cc1c(C)[n+](=O)c(-c2ccco2)c(C)n1[O-] | 21.5
SMILES | RORA inh
CCc1ccccc1NC(=O)COC(=O)C1CC(=O)N(c2ccc(F)cc2)C1 (configuration not stated) | 17.3
COc1ccc(NC(=O)c2cc(-c3ccc(C)o3)nc3ccccc23)cc1OC | -53.0
CC(=O)N1CCc2cc(S(=O)(=O)NCCC3=CCCCC3)ccc21 | 56.8*
COCc1nc(-c2ccc(-c3ccccc3)nc2OC)no1 | -71.5
NC(=O)C1CCN(C(=O)c2cc(S(=O)(=O)N3CCOCC3)c(Cl)cc2Cl)CC1 | 7.1
CCCc1ccc(-c2ccc(F)c(N)c2)nc1 | 69.1*
Cc1ccc2c(c1)C(N1CCCC1=O)CC(c1ccco1)N2 (configuration not stated) | -52.2
CCOc1ccc(OCc2cccc(C(=O)N3CCOCC3)c2)cc1 | 76.6*
O=C(Cn1c(=O)sc2ccccc21)NCc1ccco1 | 5.9
CCOc1ccccc1N(CC(=O)Nc1ccc(C)cc1)S(C)(=O)=O | -5.9
CCOCCn1c(CN(Cc2ccccc2)Cc2ccccc2)nc2c1c(=O)n(C)c(=O)n2C | -2.1
Cc1cc(C)n2nc(SCC(=O)c3cc(C)n(-c4cc(C)on4)c3C)nc2n1 | 55.1*
Cc1cc(C(=O)CSc2nnc(-c3ccccc3)n2-c2ccccc2)c(C)n1-c1ncn[nH]1 | -10.8
CCC12CN(C(=O)c3ccc(OC)cc3)CC(CC)(CN(C(=O)c3ccc(OC)cc3)C1)C2=O | 0.7
Cc1nn(-c2ccccc2)c(Cl)c1C(=O)N1CCN(c2ncnc3c2cnn3-c2ccccc2)CC1 | 37.2
CCOC(=O)CS(=O)(=O)c1nc(-c2ccccc2)cc(C(F)(F)F)n1 | 60.2*
Oc1c(CN2CCCCC2)cc(COCc2ccccc2)c2cccnc12 | 52.6*
CCc1c(C)nc2ncnn2c1NCCc1ccc(OC)cc1 | 75.4*
O=S(=O)(NCC(c1cccnc1)N1CCN(Cc2ccccc2)CC1)c1ccccc1 (configuration not stated) | -4.1
Cc1ccc(C(=O)/C=C/Nc2ccccn2)cc1 | 89.6*
CC1(C)NC(=O)N(CC(O)COc2ccc(N3C(=O)c4ccccc4C3=O)cc2)C1=O (configuration not stated) | -17.2
COc1ccc(S(=O)(=O)Cc2ccc(C(=O)NCc3ccc(F)cc3)o2)cc1 | -13.7
CSC1=C(C#N)C(C)CC(=O)N1 (configuration not stated) | -0.2
CCS(=O)(=O)N1CCC(C(=O)NCCCN2CCCC2)CC1 | -3.6
O=C(Nc1ccc2c(c1)OCO2)c1cc(C2CC2)on1 | -59.7
SMILES | RORA inh
O=C(c1ccc2c(c1)OCO2)N1CCc2ccccc2C1 | -66.0
Cc1ccc(-c2csc(NC(=O)c3ccno3)n2)cc1 | -60.3
Cc1oc(-c2cccc(Cl)c2)nc1CN1CCC(C(=O)NCCCN2CCCC2=O)CC1 | -2.2
COc1ccc(CCNC(=O)C2CCCN(C(=O)N(C)C)C2)c(OC)c1 (configuration not stated) | -14.2
CS(=O)(=O)Nc1ccc(S(=O)(=O)NCCc2ccccc2)cc1 | 3.4
c1ccc(-c2cnnc(N3CCCCC3)n2)cc1 | -58.0
O=C(NCc1ccc2c(c1)OCO2)C1CC(=O)N(c2ccc(O)cc2)C1 (configuration not stated) | 6.4
O=S(=O)(c1ccccc1)N1CCN(c2cc(-c3ccccc3)nc3ncnn23)CC1 | 69.7*
CCOC(=O)COc1ccc2c(c1)C(=O)CC(C)(C)O2 | -13.8
CCC(C)NC(=O)C1CCCN(C(=O)Nc2ccc(F)cc2)C1 (configuration not stated) | -6.6
CCOC(=O)N1CCN(C2=NC3(CCCCC3)C(C#N)C(=O)N2)CC1 (configuration not stated) | -7.6
CC(C)c1ccc(C(=O)CSc2ncn[nH]2)cc1 | -53.4
O=C(c1ccco1)N1CCN(c2ccc(Cl)cc2)CC1 | -98.2
CCOC(=O)C1CCN(C(=O)Nc2ccccc2Cl)CC1 | 15.5
COc1ccc2[nH]c(C)c(CN3CCC(C)CC3)c(=O)c2c1 | 1.4
COc1ccc(S(=O)(=O)N(CC(=O)Nc2cc(C)on2)Cc2ccccc2)cc1 | -5.6
CCC(CO)NCCNC(CC)CO (configuration not stated) | 15.2
CCOC(=O)Cc1csc(NC(=O)CCS(=O)(=O)Cc2ccccc2)n1 | -1.9
O=P(O)(CCc1ccccn1)CN1CCCCC1 | -4.2
c1ccc(CC2CCN(Cc3nc(-c4ccccc4)no3)CC2)cc1 | 10.5
Cc1ccc(S(=O)(=O)N(C)Cc2ccc(-c3nnc4n3CCC4)cc2)cc1 | 13.5
O=C(c1cc(-c2cccs2)on1)N1CCCc2ccccc21 | -5.6
CCc1nnc2c3cnn(-c4ccc(C)c(C)c4)c3ncn12 | -56.9
Cc1cc(-n2c(C)cc(C(=O)CSc3ncnc4ccccc34)c2C)no1 | 63.6*
CC(C)C(=O)N1CCN(C2=NS(=O)(=O)c3ccccc32)CC1 | 16.0
SMILES | RORA inh
Cc1cc(C(=O)Nc2cccc(C(=O)O)c2)oc1C | 74.2*
CC1CCN(C(=O)CN2C(=O)c3ccccc3S2(=O)=O)CC1 | -26.3
CCNc1nc(-c2ccc(Cl)cc2)cs1 | -50.1
COc1ccc(-n2c(SCC#N)nnc2-c2ccc(NS(=O)(=O)c3ccc(C)cc3)cc2)cc1 | -6.9
O=C(Nc1cccc(Br)c1)c1cc2ccccc2o1 | -71.0
C=CCC1CCCCC12NC(=O)NC2=O (configuration not stated) | -2.9
N/C(=N\S(=O)(=O)c1ccc(Cl)s1)c1ccccc1 | 23.8
O=c1[nH]c(CN2CCN(Cc3ccc4c(c3)OCO4)CC2)nc2sc3c(c12)CCC3 | 8.6
